In ChEMBL document CHEMBL3596195, “Novel cajaninstilbene acid derivatives as antibacterial agents” (Eur J Med Chem, 2015):
≈ marks a conversion by molar mass, not a printed value.

Legend:
[1] = tested on: Staphylococcus epidermidis; assay: Antibacterial activity against Staphylococcus epidermidis ATCC12228 assessed as bacterial growth inhibition after 24 hrs by broth dilution method; format: functional; conditions: ATCC12228, 24 h
[2] = Selectivity index, ratio of IC50 for mouse RAW264.7 cells to MIC for methicillin-resistant Staphylococcus aureus ATCC62202; format: toxicity; conditions: read-out: Selectivity Index
In short: (§1)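 SI = IC50 in mouse RAW 264.7 macrophages divided by broth-dilution MIC. For cytotoxicity, cells in DMEM/10% FBS/2 mM L-glutamine were seeded at 10,000/well for 12 h. They were then dosed across a concentration gradient in 1% FBS medium with DMSO below 0.1% for 72 h. Read-out was MTT, absorbance 562 nm, 4 wells × at least 3 runs.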

[3] = Cytotoxicity against mouse RAW264.7 cells assessed as cell viability at 8 ug/ml after 72 hrs by MTT assay; format: cell-based; conditions: read-out: Activity
In short: (§2)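 Mouse RAW 264.7 macrophages grown in DMEM with 10% FBS, 2 mM L-glutamine and penicillin/streptomycin at 37 °C, 5% CO2. Seeded at 10,000 cells/well for 12 h. Compound diluted 1000× from DMSO stock into 1% FBS medium (DMSO under 0.1%), over a concentration gradient, 72 h exposure. MTT formazan dissolved in DMSO for 45 min, absorbance read at 562 nm. Quadruplicate wells, at least three runs (N = 12).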

[4] = Selectivity index, ratio of IC50 for mouse RAW264.7 cells to MIC for methicillin-resistant Staphylococcus aureus ATCC51033; format: toxicity; conditions: read-out: Selectivity Index; in short: as §1
Staphylococcus aureus [5] = assay: Antibacterial activity against methicillin-resistant Staphylococcus aureus ATCC52056 assessed as bacterial growth inhibition after 24 hrs by broth dilution method; format: functional; conditions: ATCC52056, 24 h
Pseudomonas aeruginosa = assay: Antibacterial activity against Pseudomonas aeruginosa ATCC2785 assessed as bacterial growth inhibition after 24 hrs by broth dilution method; format: functional; conditions: ATCC2785, 24 h
[6] = Selectivity index, ratio of IC50 for mouse RAW264.7 cells to MIC for Staphylococcus aureus ATCC25923; format: toxicity; conditions: read-out: Selectivity Index; in short: as §1
Staphylococcus aureus [7] = assay: Antibacterial activity against methicillin-resistant Staphylococcus aureus ATCC425055 assessed as bacterial growth inhibition after 24 hrs by broth dilution method; format: functional; conditions: ATCC425055, 24 h
Staphylococcus aureus [8] = assay: Antibacterial activity against methicillin-resistant Staphylococcus aureus ATCC513045 assessed as bacterial growth inhibition after 24 hrs by broth dilution method; format: functional; conditions: ATCC513045, 24 h
[9] = tested on: Staphylococcus epidermidis; assay: Ratio of norfloxacin MIC to compound MIC for Staphylococcus epidermidis ATCC12228 after 24 hrs by broth dilution method; format: functional
[10] = Selectivity index, ratio of IC50 for mouse RAW264.7 cells to MIC for methicillin-resistant Staphylococcus aureus ATCC515992; format: toxicity; in short: as §1
[11] = Selectivity index, ratio of IC50 for mouse RAW264.7 cells to MIC for Bacillus subtilis ATCC6633; format: toxicity; conditions: read-out: Selectivity Index; in short: as §1
Bacillus subtilis = assay: Antibacterial activity against Bacillus subtilis ATCC6633 assessed as bacterial growth inhibition after 24 hrs by broth dilution method; format: functional; conditions: ATCC6633, 24 h
Staphylococcus aureus [12] = assay: Antibacterial activity against Staphylococcus aureus ATCC25923 assessed as bacterial growth inhibition after 24 hrs by broth dilution method; format: functional; conditions: ATCC25923, 24 h
Proteus vulgaris = assay: Antibacterial activity against Proteus vulgaris ATCC49101 assessed as bacterial growth inhibition after 24 hrs by broth dilution method; format: functional; conditions: ATCC49101, 24 h
Staphylococcus aureus [13] = assay: Ratio of penicillin MIC to compound MIC for Staphylococcus aureus ATCC25923 after 24 hrs by broth dilution method; format: functional
Escherichia coli = assay: Antibacterial activity against Escherichia coli ATCC25922 assessed as bacterial growth inhibition after 24 hrs by broth dilution method; format: functional; conditions: ATCC25922, 24 h
Staphylococcus aureus [14] = assay: Antibacterial activity against methicillin-resistant Staphylococcus aureus ATCC515992 assessed as bacterial growth inhibition after 24 hrs by broth dilution method; format: functional; conditions: ATCC515992, 24 h
[15] = Selectivity index, ratio of IC50 for mouse RAW264.7 cells to MIC for Staphylococcus epidermidis ATCC12228; format: toxicity; conditions: read-out: Selectivity Index; in short: as §1
[16] = Selectivity index, ratio of IC50 for mouse RAW264.7 cells to MIC for methicillin-resistant Staphylococcus aureus ATCC513045; format: toxicity; conditions: read-out: Selectivity Index; in short: as §1
[17] = Selectivity index, ratio of IC50 for mouse RAW264.7 cells to MIC for methicillin-resistant Staphylococcus aureus ATCC510019; format: toxicity; conditions: read-out: Selectivity Index; in short: as §1
Staphylococcus aureus [18] = assay: Antibacterial activity against methicillin-resistant Staphylococcus aureus ATCC510019 assessed as bacterial growth inhibition after 24 hrs by broth dilution method; format: functional; conditions: ATCC510019, 24 h
Staphylococcus aureus [19] = assay: Antibacterial activity against methicillin-resistant Staphylococcus aureus ATCC43300 assessed as bacterial growth inhibition after 24 hrs by broth dilution method; format: functional; conditions: ATCC43300, 24 h
RAW264.7 = assay: Cytotoxicity against mouse RAW264.7 cells assessed as inhibition of cell viability after 72 hrs by MTT assay; format: cell-based; conditions: RAW264.7, 72 h; in short: as §2
[20] = Selectivity index, ratio of IC50 for mouse RAW264.7 cells to MIC for methicillin-resistant Staphylococcus aureus ATCC52056; format: toxicity; conditions: read-out: Selectivity Index; in short: as §1
Staphylococcus aureus [21] = assay: Antibacterial activity against methicillin-resistant Staphylococcus aureus ATCC51033 assessed as bacterial growth inhibition after 24 hrs by broth dilution method; format: functional; conditions: ATCC51033, 24 h
[22] = Selectivity index, ratio of IC50 for mouse RAW264.7 cells to MIC for methicillin-resistant Staphylococcus aureus ATCC425055; format: toxicity; conditions: read-out: Selectivity Index; in short: as §1
[23] = Selectivity index, ratio of IC50 for mouse RAW264.7 cells to MIC for methicillin-resistant Staphylococcus aureus ATCC43300; format: toxicity; conditions: read-out: Selectivity Index; in short: as §1
[24] = Selectivity index, ratio of IC50 for mouse RAW264.7 cells to MIC for methicillin-resistant Staphylococcus aureus ATCC523512; format: toxicity; conditions: read-out: Selectivity Index; in short: as §1
Staphylococcus aureus [25] = assay: Antibacterial activity against methicillin-resistant Staphylococcus aureus ATCC523512 assessed as bacterial growth inhibition after 24 hrs by broth dilution method; format: functional; conditions: ATCC523512, 24 h
Staphylococcus aureus [26] = assay: Antibacterial activity against methicillin-resistant Staphylococcus aureus ATCC62202 assessed as bacterial growth inhibition after 24 hrs by broth dilution method; format: functional; conditions: ATCC62202, 24 h

SMILES: COc1cc(/C=C/c2ccccc2F)c(C(=O)O)c(O)c1CC=C(C)C
- MIC [1]: 1 mg/L (≈ 2.81 µM)
- selectivity ratio [2]: 6.17
- viability at 72 h, 8 ug/ml [3]: 92.7%
- selectivity ratio [4]: 6.17
- MIC (Staphylococcus aureus [5]): 2 mg/L (≈ 5.61 µM)
- MIC (Pseudomonas aeruginosa): > 64 mg/L
- selectivity ratio [6]: 6.17
- MIC (Staphylococcus aureus [7]): 0.5 mg/L (≈ 1.4 µM)
- MIC (Staphylococcus aureus [8]): 2 mg/L (≈ 5.61 µM)
- Ratio [9]: 8
- selectivity ratio [10]: 12.3
- selectivity ratio [11]: 6.17
- MIC (Bacillus subtilis): 0.5 mg/L (≈ 1.4 µM)
- MIC (Staphylococcus aureus [12]): 4 mg/L (≈ 11.2 µM)
- MIC (Proteus vulgaris): > 64 mg/L
- Ratio (Staphylococcus aureus [13]): 64
- MIC (Escherichia coli): 64 mg/L (≈ 180 µM)
- MIC (Staphylococcus aureus [14]): 2 mg/L (≈ 5.61 µM)
- selectivity ratio [15]: 6.17
- selectivity ratio [16]: 6.17
- selectivity ratio [17]: 12.3
- MIC (Staphylococcus aureus [18]): 2 mg/L (≈ 5.61 µM)
- MIC (Staphylococcus aureus [19]): 1 mg/L (≈ 2.81 µM)
- IC50 (RAW264.7): 24.7 mg/L (≈ 69.3 µM)
- selectivity ratio [20]: 12.3
- MIC (Staphylococcus aureus [21]): 1 mg/L (≈ 2.81 µM)
- selectivity ratio [22]: 6.17
- selectivity ratio [23]: 6.17
- selectivity ratio [24]: 6.17
- MIC (Staphylococcus aureus [25]): 2 mg/L (≈ 5.61 µM)
- MIC (Staphylococcus aureus [26]): 0.5 mg/L (≈ 1.4 µM)

SMILES: COc1cc(/C=C/c2cccc(F)c2)c(C(=O)O)c(O)c1CC=C(C)C
- MIC [1]: 2 mg/L (≈ 5.61 µM)
- selectivity ratio [2]: 5.04
- viability at 72 h, 8 ug/ml [3]: 91.7%
- selectivity ratio [4]: 5.04
- MIC (Staphylococcus aureus [5]): 0.5 mg/L (≈ 1.4 µM)
- MIC (Pseudomonas aeruginosa): > 64 mg/L
- selectivity ratio [6]: 5.04
- MIC (Staphylococcus aureus [7]): 2 mg/L (≈ 5.61 µM)
- MIC (Staphylococcus aureus [8]): 2 mg/L (≈ 5.61 µM)
- Ratio [9]: 8
- selectivity ratio [10]: 20.2
- selectivity ratio [11]: 5.04
- MIC (Bacillus subtilis): 0.5 mg/L (≈ 1.4 µM)
- MIC (Staphylococcus aureus [12]): 4 mg/L (≈ 11.2 µM)
- MIC (Proteus vulgaris): > 64 mg/L
- Ratio (Staphylococcus aureus [13]): 64
- MIC (Escherichia coli): > 128 mg/L
- MIC (Staphylococcus aureus [14]): 1 mg/L (≈ 2.81 µM)
- selectivity ratio [15]: 5.04
- selectivity ratio [16]: 5.04
- selectivity ratio [17]: 20.2
- MIC (Staphylococcus aureus [18]): 1 mg/L (≈ 2.81 µM)
- MIC (Staphylococcus aureus [19]): 1 mg/L (≈ 2.81 µM)
- IC50 (RAW264.7): 20.2 mg/L (≈ 56.6 µM)
- selectivity ratio [20]: 40.3
- MIC (Staphylococcus aureus [21]): 1 mg/L (≈ 2.81 µM)
- selectivity ratio [22]: 5.04
- selectivity ratio [23]: 5.04
- selectivity ratio [24]: 5.04
- MIC (Staphylococcus aureus [25]): 2 mg/L (≈ 5.61 µM)
- MIC (Staphylococcus aureus [26]): 0.5 mg/L (≈ 1.4 µM)
